Published values pooled from the literature.
Compare with care: the assays were run in different laboratories.
PFF0160c: Dihydroorotate dehydrogenase (quinone), mitochondrial (PFF0160c, Plasmodium falciparum, UniProt Q08210)
TBXA2R: Thromboxane A2 receptor (TBXA2R, Homo sapiens, UniProt P21731)
CNR1: Cannabinoid receptor 1 (CNR1, Homo sapiens, UniProt P21554)

SMILES | target | assay | setting | endpoint | value
Cn1nc2c(=O)n(C3CC3)ncc2c1[C@](O)(c1ccc(C(F)(F)F)c(C#N)c1)C(F)(F)F | PFF0160c | enzyme activity, inhibitor |  | IC50 | 25.1 nM
COC(=O)c1cc(N(C)C(=O)c2ccn3ncc(-c4ccc(C(=O)O)cc4)c3c2)ccc1Cl | TBXA2R | cell-free assay |  | IC50 | > 30000 nM
C=C1CC/C=C(\C)CC[C@@H]2[C@@H]1CC2(C)C | CNR1 | ligand displacement, radioligand |  | Ki | > 10000 nM
CCC(CC)(NC(=O)c1ccc(C2CC2)c(Cc2ccc(F)cc2)n1)C(=O)NCCOCCOCCNC(=O)c1ccc2c(c1)C1(OC2=O)c2ccc(N(C)C)cc2[Si](C)(C)c2cc(N(C)C)ccc21 | CNR1 | ligand displacement, radioligand | cell membranes | Ki | 462 nM
CC[C@@](O)(c1cnc(C(F)(F)F)c(Cl)c1)c1c2ccn(C3CC3)c(=O)c2nn1C | PFF0160c | enzyme activity, inhibitor |  | IC50 | 12.6 nM
CCCCCc1cc(O)c2c(c1)OC(C)(CCC=C(C)C)C=C2 (stereo not shown) | CNR1 | cell-free assay |  | Ki | > 1000 nM
C=C/C=C/CCN1CCC(O)(c2cccc(Br)c2)C1 (stereo not shown) | 5-hydroxytryptamine receptor 2A (HTR2A, Homo sapiens, UniProt P28223) | calcium signal, antagonist |  | IC50 | 15900 nM
O=C(N=Nc1c(O)n(CCCCCF)c2ccccc12)c1ccccc1 | CNR1 | β-arrestin recruitment, agonist |  | EC50 | 1820 nM
CNC(=O)c1ccc(-c2cnn3ccc(C(=O)N(C)c4ccc(Cl)c(C(=O)OC)c4)cc23)cc1 | TBXA2R | cell-free assay |  | IC50 | > 30000 nM
Cc1c(Cc2ccc(C(F)(F)F)cc2)n[nH]c1C(=O)NC1CC1 | PFF0160c | enzyme activity, inhibitor |  | IC50 | > 30000 nM
O=C(N=Nc1c(O)n(CC2CCCCC2)c2ccccc12)c1ccccc1 | CNR1 | ligand displacement, radioligand | cell membranes | Ki | 70.8 nM
CCn1cc(C)c2c([C@@H](N)c3ccc(C(F)(F)F)nc3)n(C)nc2c1=O | PFF0160c | enzyme activity, inhibitor |  | IC50 | 1000 nM
C=CCCCn1c(O)c(N=NC(=O)c2ccccc2)c2ccccc21 | CNR1 | ligand displacement, radioligand | cell membranes | Ki | 1660 nM
